The values that follow come from ChEMBL document CHEMBL1132359, “Thiazolothiazepine inhibitors of HIV-1 integrase” (J Med Chem, 1999).

One may read the IC50 as the point on the concentration scale where inhibition reaches its midpoint. The EC50 is the concentration needed to bring the measured effect to its halfway point. A higher EC50 goes with a need for much substance. The term CC50 denotes the concentration at which the toxic effect on the cells reaches its halfway point.

Test [1] has as its target T1, Human immunodeficiency virus type 1 integrase (Human immunodeficiency virus 1, UniProt Q7ZJM1). Kind of test: Inhibition of the 3'-end joining activity of HIV-1 integrase. The method in brief: (§1)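 Then 20 nM 5′-32P-labeled linear oligonucleotide substrate added and incubated a further 1 h. Products separated on denaturing 20% polyacrylamide/urea gel and quantified by phosphorimaging. IC50 read from a plot of percent inhibition versus concentration.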

Test [2] concerns the target T1, Human immunodeficiency virus type 1 integrase. Put plainly: Inhibition of the 3'-processing activity of HIV-1 integrase. In short, it runs like this: as §1
Test [3] deals with CCRF-CEM. Kind of test: The compound was tested for inhibitory activity against HIV-1. It counts as functional, cell-based. To be noted: Homo sapiens.
In test [4] the test system is CCRF-CEM. Put plainly: Tested for cytotoxicity in CEM cells. To be noted: Homo sapiens. In kind it is functional.
The subject of test [5] is CCRF-CEM. Put plainly: The compound was tested for cytotoxicity against HIV-1 infected CEM cells. In kind it is functional. Conditions: Homo sapiens.
Test [6] relates to CCRF-CEM. Kind of test: The compound was tested for inhibitory activity against HIV-1 infected CEM cells. It counts as functional, cell-based. To be noted: Homo sapiens.

SMILES strings stand for the structures.

T1 sequence (Q7ZJM1 whole entry): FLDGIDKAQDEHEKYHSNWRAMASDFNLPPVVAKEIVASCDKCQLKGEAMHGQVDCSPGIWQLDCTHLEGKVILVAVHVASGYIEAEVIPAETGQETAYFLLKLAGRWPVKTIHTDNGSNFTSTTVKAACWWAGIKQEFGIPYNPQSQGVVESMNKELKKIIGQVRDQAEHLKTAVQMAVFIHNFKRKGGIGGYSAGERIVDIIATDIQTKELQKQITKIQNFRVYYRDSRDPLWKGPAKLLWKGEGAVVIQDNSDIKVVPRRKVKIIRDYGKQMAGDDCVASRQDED

For `CCOC(=O)C1Sc2ccccc2Cn2cccc21` (stereo unspecified), the IC50 in test [1] and in test [2] was over 1000 µM throughout.
Compound `O=C1Sc2cc([N+](=O)[O-])ccc2C(=O)N2CSCC12` (stereo unspecified) registered a half-maximal effective concentration (EC50) in the test on CCRF-CEM [3] of over 50 µM. Further, the figures for the IC50 in test [1] and in test [2] were 100 µM and 90 µM, respectively. Moreover, the CC50 with CCRF-CEM [4] is over 50 µM.
The compound `COc1ccc2c(c1)C(=O)N1CSCC1C(=O)S2` (stereo unspecified) returned an EC50 in the test with CCRF-CEM [3] of over 200 µM. Besides, the IC50 in test [1] and in test [2] was 155 µM throughout. In the test with CCRF-CEM [4], the CC50 was over 200 µM.
As for `COc1cc2c(cc1OC)C(=O)N1CSCC1C(=O)S2` (stereo unspecified), in the test on CCRF-CEM [3], the EC50 is over 50 µM. The IC50 was found to be 333 µM in test [1] and 670 µM in test [2]. The CC50 with CCRF-CEM [4] is over 50 µM.
Turning to `O=C1c2ccccc2SCC2CSC(c3ccccc3)N12` (stereo unspecified), the figures for the IC50 in test [1] and in test [2] were 376 µM and 372 µM, respectively.
The like results for `O=C1Sc2ccccc2C(=O)N2C[S+]([O-])CC12` (stereo unspecified) were, in that order, 215 µM and 200 µM.
With `CN1CCN(C2Sc3ccccc3C(=O)N3CCCC23)CC1` (stereo unspecified), in the test with CCRF-CEM [3], the EC50 is over 125 µM. Moreover, the half-maximal inhibitory concentration (IC50) in test [1] and in test [2] was over 1000 µM in each case. In addition, the CC50 with CCRF-CEM [4] is over 125 µM.
`Cc1ccc2c(c1)C(=O)N1CCSC1C(=O)S2` (stereo unspecified): the 50% inhibitory concentration (IC50) came out at 55 µM in test [1] and 64 µM in test [2].
As to `O=C1Sc2ccccc2C(=O)N2CSCC12` (stereo unspecified), the EC50 in the test on CCRF-CEM [3] is over 200 µM. The IC50 in test [1] worked out at 227 µM; in test [2], 208 µM. The CC50 in the test with CCRF-CEM [4] was over 200 µM.
As for `CN1CCN(Cc2ccc3n2Cc2ccccc2SC3c2ccccc2)CC1` (stereo unspecified), the 50% inhibitory concentration (IC50) in test [1] and in test [2] was over 1000 µM each time.
`O=C1Sc2cc3ccccc3cc2C(=O)N2CCSC12` (stereo unspecified) returned an EC50 in the test with CCRF-CEM [3] of 60 µM. The IC50 was 47 µM in test [1] and 40 µM in test [2]. For the same compound, the CC50 in the test with CCRF-CEM [4] was over 316 µM.
As for `O=C1c2ccccc2SC(O)(c2ccccc2)C2CCCN12` (stereo unspecified), the IC50 in test [1] and in test [2] was over 1000 µM throughout.
On to `COC1Sc2ccccc2C(=O)N2CCCC12` (stereo unspecified), for which the EC50 with CCRF-CEM [3] is over 200 µM. The IC50 in test [1] and in test [2] was over 1000 µM each time. Besides, the CC50 in the test with CCRF-CEM [4] is over 200 µM.
Compound `O=C1Sc2ccc(Cl)cc2C(=O)N2CSCC12` (stereo unspecified) registered an EC50 with CCRF-CEM [3] of over 100 µM. The figures for the half-maximal inhibitory concentration (IC50) in test [1] and in test [2] were 160 µM and 158 µM, respectively. The CC50 with CCRF-CEM [4] was over 100 µM.
In the test on CCRF-CEM [3], `O=C1Sc2ccc(Cl)cc2C(=O)N2CCSC12` (stereo unspecified) came in with an EC50 of over 50 µM. Besides, the IC50 in test [1] was 120 µM; in test [2], 151 µM. The compound also came in with a 50% cytotoxic concentration (CC50) in the test on CCRF-CEM [4] of over 50 µM.
For the compound `O=C1Sc2ccccc2Cn2cccc21`, it took 146 µM to reach a half-maximal effect in the test with CCRF-CEM [3] (EC50). The figures for the IC50 in test [1] and in test [2] were 300 µM and 590 µM, respectively. The compound further gave a CC50 in the test with CCRF-CEM [4] of over 200 µM.
The like results for `COc1cc2c(cc1OC)C(=O)N1CCCC1C(=O)S2` (stereo unspecified) were, in that order, over 200 µM, over 1000 µM, over 1000 µM and over 200 µM.
As for `O=C1Sc2ccccc2C(=O)N2CCSC12` (stereo unspecified), the CC50 with CCRF-CEM [5] was over 200 µM. Besides, the EC50 with CCRF-CEM [6] is 107 µM. The IC50 was determined as 146 µM in test [1] and 110 µM in test [2].
Take `O=C1Sc2ccccc2C(=O)N2CCCCC12` (stereo unspecified): the EC50 in the test on CCRF-CEM [3] is over 200 µM. Further, the IC50 stood at 343 µM in test [1] and 406 µM in test [2]. In the test on CCRF-CEM [4], the CC50 was over 200 µM.
In the test with CCRF-CEM [3], `O=C1c2ccccc2SC(O)C2CCCN12` (stereo unspecified) gave an EC50 of over 200 µM. Also, the IC50 in test [1] and in test [2] was over 1000 µM in each case. For the same compound, the CC50 in the test on CCRF-CEM [4] is over 200 µM.
For the compound `O=C1Sc2ccccc2C(=O)N2COCC12` (stereo unspecified), the IC50 in test [1] and in test [2] was over 333 µM in each case.
As for `O=C1Sc2ccc(Br)cc2C(=O)N2CCSC12` (stereo unspecified), the half-inhibitory concentration (IC50) came out at 48 µM in test [1] and 58 µM in test [2].
Turning to `Cc1ccc2c(c1)C(=O)N1CSCC1C(=O)S2` (stereo unspecified), the figures for the IC50 in test [1] and in test [2] were 63 µM and 52 µM, respectively. This compound returned a CC50 in the test with CCRF-CEM [4] of 35 µM.
In the test on CCRF-CEM [3], `Cc1ccc2c(c1)C(=O)N1CC[S+]([O-])C1C(=O)S2` (stereo unspecified) registered a concentration giving a half-maximal response (EC50) of over 100 µM. In addition, the concentration for half-maximal inhibition (IC50) in test [1] and in test [2] was 590 µM throughout. This compound yielded a 50% cytotoxic concentration (CC50) in the test with CCRF-CEM [4] of over 100 µM.
In the case of `O=C1Sc2ccc(Cl)cc2C(=O)N2C[S+]([O-])CC12` (stereo unspecified), the IC50 in test [1] was found to be 280 µM; in test [2] it was 260 µM.
Regarding `CC(=O)OC1Sc2ccccc2C(=O)N2CCCC12` (stereo unspecified), in the test on CCRF-CEM [3], the EC50 is over 200 µM. Moreover, the half-inhibitory concentration (IC50) in test [1] and in test [2] was over 1000 µM in each case. Also, the cytotoxic concentration (CC50) in the test on CCRF-CEM [4] was over 200 µM.
For the compound `O=C1Sc2ccc(Br)cc2C(=O)N2CSCC12` (stereo unspecified), the EC50 with CCRF-CEM [3] was over 200 µM. Besides, the IC50 in test [1] came out at 74 µM; in test [2], 87 µM. The compound also registered a CC50 in the test on CCRF-CEM [4] of over 200 µM.
Take `CN(C)Cc1ccc2n1Cc1ccccc1SC2c1ccc(F)cc1` (stereo unspecified): the IC50 in test [1] and in test [2] was over 1000 µM in each case.
`COc1ccc2c(c1)C(=O)N1C[S+]([O-])CC1C(=O)S2` (stereo unspecified): the figures for the IC50 in test [1] and in test [2] were 142 µM and 84.5 µM, respectively.
Take `O=C1Sc2cc3ccccc3cc2C(=O)N2CSCC12` (stereo unspecified): the midpoint of the response with CCRF-CEM [3], the EC50, lay at 280 µM. In addition, the IC50 is 100 µM in test [1] and 92 µM in test [2]. This compound also showed a CC50 in the test with CCRF-CEM [4] of over 316 µM.
The like results for `COc1cc2c(cc1OC)C(=O)N1CCCC1CS2` (stereo unspecified) were, in that order, over 200 µM, over 1000 µM, over 1000 µM and over 200 µM.
